# Assay outcomes as filed in PubChem BioAssay.
# TCR-CD3 inh: human TCR-CD3 binding inhibition; 360,000 tested, 0.37% active; AID 651800; TAMRA-labeled TCR probe fluorescence, biochemical; inhibition, % at 9.4 µM;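 also: recombinant mutant TCR 2C K166C tagged with TAMRA read by polarization; 0% = receptor in buffer alone and 100% = receptor with positive control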
# SIAE primary: human SIAE inhibition, primary screen. SIAE FP-Rh probe binding, fluorescence polarization. Q9HAT2. inhibition, % at 9.66 µM. 370,000 tested, 0.69% active;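 active = inhibition above a cutoff: mean of compounds within the control limits plus 3 SD of those, cut at about 17% in these data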;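 also: 0% = plate median of compound wells and 100% = probe without SIAE protein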
# DDE Tn7 FP inh: inhibitors of Tn7 peptide binding to human fibrin DD(E); P02675; FP displacement of FITC-Tn7 peptide from fibrin DD(E); 0% = median of compound wells per plate; inhibition, % at 8.3 µM; 370,000 tested, 0.13% active;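 active = inhibition above the mean of compounds falling within the control limits plus 3 SD of them, cut at about 14% in these data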;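 also: 0% = plate median of compound wells and 100% = 10 µM Aha-Tn7 peptide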
# Target sequence (P02675 whole entry, looked up): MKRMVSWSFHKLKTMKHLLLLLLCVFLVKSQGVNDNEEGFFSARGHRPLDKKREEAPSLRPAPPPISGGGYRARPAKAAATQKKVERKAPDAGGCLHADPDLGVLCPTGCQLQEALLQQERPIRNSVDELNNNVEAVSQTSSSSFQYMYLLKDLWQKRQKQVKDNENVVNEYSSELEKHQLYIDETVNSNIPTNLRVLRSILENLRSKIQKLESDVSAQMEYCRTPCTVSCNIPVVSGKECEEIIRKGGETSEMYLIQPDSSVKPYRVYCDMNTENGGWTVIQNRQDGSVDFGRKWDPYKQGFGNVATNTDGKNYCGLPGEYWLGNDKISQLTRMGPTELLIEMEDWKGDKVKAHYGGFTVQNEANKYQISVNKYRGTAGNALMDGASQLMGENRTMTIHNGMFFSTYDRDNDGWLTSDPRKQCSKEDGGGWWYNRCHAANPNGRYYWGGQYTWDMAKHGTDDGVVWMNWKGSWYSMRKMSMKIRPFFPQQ
#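 system = human fibrin DD(E) protein | quantity = DD(E) 2 µM final | medium = Tris/NaCl/CaCl2 buffer, pH 7.8 | also added = labelled Tn7 tracer, 0.1 µM | compound dosing = single point at 8.3 µM | timing = compound with protein 10 min, then 3 h after probe, room temperature | signal = FP measurement | benchmarks = Aha-Tn7 high control | repeats = one replicate per compound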
# HTRA1 inhibitor: inhibitors of human serine peptidase HTRA1; Q92743; recombinant HTRA1, FP-rhodamine activity-based probe, fluorescence polarization; inhibition, % at 5.96 µM; 340,000 tested, 0.5% active; AID 504803; in the data active = inhibition above about 36%;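 also: 0% = enzyme with DMSO and 100% = wells lacking enzyme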
# DDE Tn6 FP inh: inhibitors of Tn6 peptide binding to human fibrin DD(E); 370,000 tested, 0.21% active; Fibrin DD(E) TRITC-Tn6 fluorescence polarization displacement; AID 720509; inhibition, % at 8.3 µM; P02675;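 active = inhibition above a per-campaign cutoff: mean of compounds within control limits plus 3 SD, cut at about 15% in these data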;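 also: 0% = median of all compound wells on the plate and 100% = blocking peptide control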
# ABHD4 inh: inhibitors of mouse ABHD4; Q8VD66; purified mABHD4, FP-Rh probe fluorescence polarization; inhibition, % at 8.92 µM; 370,000 tested, 0.54% active; AID 720543;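 active = inhibition exceeding the mean over every tested compound plus 3 SD, cut at about 30% in these data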;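 also: 0% = plate median of compound wells and 100% = S159A mutant with DMSO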
#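 Assay system: wild-type mouse ABHD4 protein; compound: single nominal dose of 8.92 µM, 0.89% DMSO final; schedule: 45 min + 60 min at 25 °C; measured by: FP readout, ex 525 nm / em 598 nm; evaluation: % inhibition of FP-Rh probe binding versus controls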
# BSA TAMRA ctr: counter-screen for TCR-CD3 interaction inhibitors: BSA probe. shares compounds with TCR-CD3 inh. TAMRA-labeled BSA probe fluorescence counterscreen. inhibition, % at 9.4 µM. 1,200 tested, 10% active. AID 652035; in the data active = inhibition above about 23%;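 also: 0% = buffer low control and 100% = reference high control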
# TCR-CD3 conf: TCR-CD3 interaction inhibition, confirmation | shares compounds with TCR-CD3 inh | TAMRA-labeled TCR probe fluorescence binding assay | inhibition, % at 9.4 µM | 1,200 tested, 48% active
# Active calls of the source: *; · = not tested or not shown; + = active, no number. Most compounds without a hit are left out; they make up all but 1.8% or so of the library. Rule as the data show it, unless noted: active = inhibition above about 19%; inactive = the rest.
SMILES,TCR-CD3 inh,SIAE primary,DDE Tn7 FP inh,HTRA1 inhibitor,DDE Tn6 FP inh,ABHD4 inh,BSA TAMRA ctr,TCR-CD3 conf
Cc1ccc(-c2cc(C(=O)Nc3ccc(S(=O)(=O)Nc4onc(C)c4C)cc3)[nH]n2)c(O)c1,32*,-24,0,-25,-13,-17,-13,20*
CCC1CCC(N2CCN(c3ccc([N+](=O)[O-])cc3)CC2)CC1 (stereo not drawn),0,-2,-5,-1,8,3,·,·
O=C(Nc1ccc(S(=O)(=O)Nc2nccs2)cc1)c1nn(-c2ccccc2)ccc1=O,20*,0,-3,7,-3,5,-13,22*
Cc1cccc(-n2c(O)c(/C=N/NC(=O)c3ccccc3Cl)c3ccccc3c2=O)n1,28*,5,-7,24,-3,0,-3,37*
C=CCn1c(O)c(C(CC)=Nc2ccccc2NC(=O)CC)c(=O)[nH]c1=O,4,6,7,-5,1,7,·,·
COC(=O)[C@]12C[C@H](CC(=O)NCc3cccc4ccccc34)C(=O)N(Cc3ccc(Cl)cc3Cl)C1=C[C@H](C(C)C)O[C@@H]2C1CC1,·,-2,-3,·,-8,-2,·,·
Cc1cc([N+](=O)[O-])cc2c1NC(c1ccccn1)C1CC=CC21 (stereo not drawn),3,17,-3,11,7,18,·,·
COc1ccccc1C(=O)NCCC(=O)NNC(=O)c1ccccc1O,45*,6,-10,-5,-1,8,-16,30*
C=CCNC(=S)NNC(=O)c1cccn(Cc2ccc(Cl)cc2Cl)c1=O,20*,5,-5,10,-2,15,-9,14
O=S1(=O)CC2c3ccc(F)cc3CN2CN1Cc1ccccc1 (stereo not drawn),·,-3,-4,·,-6,-4,·,·
Cc1ccc(C(=O)OCC(=O)Nc2ccc(C(N)=O)cc2)s1,+,2,3,10,10,5,-1,2
O=C(N/N=C/c1ccc(F)cc1)c1cc(-c2ccco2)nc2ccccc12,30*,10,-1,13,-3,0,-3,23*
Nc1cc(=O)[nH]c(SCC(=O)NNC(=O)c2ccccc2)n1,22*,-5,-4,1,4,-1,-1,5
COC(=O)[C@]12C[C@H](CC(=O)NCCCN3CCCC3=O)C(=O)N(Cc3ccc4c(c3)OCO4)C1=C[C@H](COCc1ccccc1)O[C@@H]2C,-3,-2,-1,·,1,6,·,·
O=C(N[C@@H](Cc1cccnc1)C(=O)N1CCC[C@H]1C(=O)NCCc1ccccc1Cl)C1CC1,2,2,-6,·,-6,3,·,·
COc1ccc(-c2cn3c(C)c(C(=O)Nc4ccncc4)sc3n2)cc1,3,1,2,-15,-1,-5,·,·
O=C(O)c1ccc(/C=N/O)cc1,19*,3,2,4,-2,1,1,1
COc1ccccc1OCC(=O)NNC(=O)CCCC(=O)NNC(=O)COc1ccccc1OC,26*,-2,-5,9,-5,1,-18,5
O=C(NC1=N[C@@]2(C=C3CCCCC3n3c(=O)n(-c4ccccc4)c(=O)n32)[C@H](Cc2ccccc2)N1Cc1ccccc1)c1ccccc1 (stereo partly drawn),·,9,1,·,-5,20,·,·
COc1cc(/C=N/NC(=O)c2cccc(NC(=O)c3ccccc3C)c2)ccc1O,-2,7,-4,-9,-8,7,·,·
COC(=O)c1cccc(NC(=S)N2CCCCC2)c1,1,12,-9,6,0,-1,·,·
COCCn1c(-c2ccc(C#N)cc2)nc2c1c(=O)[nH]c(=O)n2Cc1ccccc1,7,-6,-4,6,3,7,·,·
O=C(NCCc1ccccc1Cl)[C@@H]1CCCN1C(=O)[C@@H](NC(=O)N1CCOCC1)c1ccccc1,-4,5,3,·,7,-3,·,·
COc1cc(/C=N/NC(=O)C(=O)/C=C2\NC(C)(C)Cc3ccccc32)ccc1O,26*,0,-5,8,1,9,-9,14
NC(=O)c1c(N)[nH]c(C(=O)c2ccccc2)c1-c1ccccc1Cl,5,1,0,·,-2,-3,·,·
SMILES,TCR-CD3 inh,SIAE primary,DDE Tn7 FP inh,HTRA1 inhibitor,DDE Tn6 FP inh,ABHD4 inh,BSA TAMRA ctr,TCR-CD3 conf
CC1CCN(S(=O)(=O)c2ccc(NC(=O)Cn3nnc(-c4ccccc4F)n3)cc2)CC1,20*,-52,3,-38,2,-7,9,24*
OC[C@@H]1CC[C@@H]2O[C@H](CCc3ccc(-c4ccc(F)cc4)cc3)[C@@H](n3cc(C4CC4)nn3)C[C@@H]2O1,·,3,5,·,8,-12,·,·
COc1ccc(/C(C)=N/NC(=O)c2cccc(S(=O)(=O)N3CCCC3)c2)c(O)c1,34*,15,2,16,2,16,-17,20*
CC(=O)Nc1ccc2[nH]c3ccccc3c2c1,5,0,7,-2,2,-3,·,·
O=C(CN1C(=O)c2ccccc2S1(=O)=O)NC1CCCC1,22*,4,-1,5,-2,3,-1,2
CN(C)c1ccc(S(=O)(=O)N2CCCCC2)cc1NC(=O)C1CSC2(C)CCC(=O)N12 (stereo not drawn),0,-5,-2,5,6,1,·,·
CCOC(=O)[C@]12CCCCC/C=C\1N(Cc1ccc(OC)cc1)C(=O)[C@H]2CC(=O)N1CCCC1,·,3,5,·,-1,-2,·,·
O=C(O)c1ccccc1C(=O)Nc1ccc(S(=O)(=O)Nc2nccs2)cc1,38*,2,4,3,2,4,6,4
CCCCc1nnn2c1C1c3cc(Br)ccc3CCN1C(=O)C2 (stereo not drawn),6,-1,1,·,-1,-4,·,·
CCn1c(SCc2ccc(C(C)(C)C)cc2)nnc1-c1ccc(C(C)(C)C)cc1,·,2,-2,·,-7,0,·,·
COCC(=O)N(C)[C@H]1C[C@H]2c3[nH]c4c(-c5ccc6c(c5)OCO6)cccc4c3CCN2C(=O)[C@H]1[C@H](C)O,·,5,-1,·,0,12,·,·
O=C(CNC(=O)c1cccc(Br)c1)N/N=C/c1cc(Br)cc(Br)c1O,48*,8,-4,17,-7,7,-13,36*
CC(c1c[nH]c2ccccc12)c1cn(C)c2ccccc12 (stereo not drawn),·,5,-12,·,2,-4,·,·
Cn1c2ccccc2c2cc(/C=N/NC(=O)c3cc(O)cc(O)c3)ccc21,12,-22,-1,-41,-22,-30,·,·
Cc1cccc(-n2c(O)c(C=Nc3cc(O)ccc3C)c3ccccc3c2=O)n1,37*,16,-6,-2,-11,1,-21,6
Cc1nc2ccccc2n1CC(=O)c1ccc(O)c(O)c1,45*,2,-3,14,-4,16,-7,37*
